Hits are enriched below; roughly 4% of the tested compounds scored in any of these assays.
SIRT5 block: blocks human SIRT5 desuccinylation of peptide; inhibition, % at 15 µM; 330,000 tested, 1.1% active; Purified SirT5, succinyl-peptide AMC, trypsin-coupled fluorescence; AID 652115; in the data active = inhibition above about 15%
E-sel inducer: E-selectin induction on HUVECs; HUVEC E-selectin immunofluorescence imaging; normalized: neutral wells 0, TNF-alpha wells 100; activation, % at 7.58 µM; 260,000 tested, 0.37% active; AID 686992;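 active = mean E-selectin-positive cell signal at least 10% of the positive control, reached in at least 60% of replicates, without over 20% cell loss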
Target sequence (P16581 whole entry, looked up): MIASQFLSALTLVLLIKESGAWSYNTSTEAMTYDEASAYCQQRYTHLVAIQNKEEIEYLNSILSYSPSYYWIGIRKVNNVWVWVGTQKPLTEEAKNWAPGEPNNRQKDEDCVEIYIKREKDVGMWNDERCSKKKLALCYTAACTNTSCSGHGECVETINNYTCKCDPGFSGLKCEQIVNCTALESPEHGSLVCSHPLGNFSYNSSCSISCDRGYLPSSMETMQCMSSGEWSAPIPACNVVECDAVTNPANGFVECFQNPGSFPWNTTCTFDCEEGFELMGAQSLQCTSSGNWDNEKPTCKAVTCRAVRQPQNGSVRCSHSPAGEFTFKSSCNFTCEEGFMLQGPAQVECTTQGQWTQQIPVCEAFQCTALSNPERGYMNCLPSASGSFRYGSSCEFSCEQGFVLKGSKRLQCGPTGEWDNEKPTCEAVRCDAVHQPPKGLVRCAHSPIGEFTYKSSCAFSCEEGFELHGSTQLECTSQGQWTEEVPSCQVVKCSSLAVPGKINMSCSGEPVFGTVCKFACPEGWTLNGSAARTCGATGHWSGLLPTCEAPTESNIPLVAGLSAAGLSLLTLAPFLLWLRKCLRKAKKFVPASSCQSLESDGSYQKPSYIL
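System: HUVEC / Compound: single concentration / Signal: immunofluorescence imaging / Read-out: percent E-selectin-positive cells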
C2C12 statin: protects C2C12 myotubes from simvastatin toxicity. ATP luminescence, 48 h; scaled: DMSO 0, geranylgeraniol control 100. rescue of ATP level, % at 7.49 µM. 330,000 tested, 0.78% active. AID 602340;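 active = mean ATP rescue above about 67%, or every replicate alone reaching that limit, limit read from the data, passing the limit was not always enough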;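 also: myotubes were challenged with 10 µM simvastatin during compound exposure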
FGF22 binding: FGF22 (human) thermal shift binding. 340,000 tested, 1.5% active. recombinant FGF22 thermal shift, SYPRO orange fluorescence; percent of sucrose octasulfate shift, DMSO zero. activity (Tm shift, normalised), % at 9.99 µM;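 active = mean Tm shift, scaled 0 neutral to 100 positive control, at about 1.3% or above, every replicate too, limit read from the data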
FN deposition inh: fibronectin deposition inhibition; inhibition, % at 12.6 µM; AID 743247; AH1F fibroblasts, Alexa488-fibronectin deposition fluorescence, overnight; 350,000 tested, 0.086% active;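 active = mean inhibition across replicates of 30% or more, regardless of how many single replicates reach that level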;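 also: positive control wells lacked labelled fibronectin entirely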
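Assay system: AH1F fibroblasts / Quantity: 10000 cells per well / Medium: DMEM plus 2% serum, read in PBS / Reagent: labelled fibronectin 24 nM / Dosing: single dose, pinned / Times: 1 h cell attachment, overnight exposure to compound and label / Signal: fluorescence, ex 485 nm, em 525 nm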
rRNA inh HTS: selective bacterial rRNA inhibition in E. coli | GFP signal change (wild-type ribosome), % (test concentration not listed) | 350,000 tested, 1.6% active | AID 720706 | E. coli WT GFP vs humanized-ribosome RFP mutants, fluorescence, 24 h; active compounds read low; DMSO median 0, no signal -100;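 active = significant combined selectivity score with lowered wild-type GFP, culture density cut under 30%, mutant RFP and density less affected; inactive = any of these conditions unmet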
Numbers without * were called inactive; ! = not confirmed by another sample.

How did CO[C@@H](CN(C)C(=O)c1cnccn1)[C@H](C)CN([C@@H](C)CO)S(=O)(=O)c1ccc(C)cc1 do in these assays?
SIRT5 block: -2.4; E-sel inducer: 0.1; C2C12 statin: 5.9; FGF22 binding: -0.2; FN deposition inh: -0.5; rRNA inh HTS: -0.5

What do the screens show for `CCn1ncc(Br)c1C(=O)Nc1ccccc1OC`?
SIRT5 block: -1.2; FGF22 binding: 44.0*; FN deposition inh: 6.0; rRNA inh HTS: -15.9

How did O=C(C1CC1)N1CC2(C1)[C@@H](c1ccccc1)[C@@H](CO)N2CC1CCCC1 do in these assays?
SIRT5 block: -2.1; E-sel inducer: -0.1; FN deposition inh: 1.0; rRNA inh HTS: -6.3

What do the screens show for `C[C@H]1CN([C@@H](C)CO)S(=O)(=O)c2ccc(C3=CCCCC3)cc2O[C@@H]1CN(C)C(=O)CN(C)C`?
SIRT5 block: 6.3; E-sel inducer: 0.9; C2C12 statin: -4.8; FGF22 binding: 1.1; FN deposition inh: -3.3; rRNA inh HTS: 2.0

How did C=CCOc1ccc2c(OC)c3ccoc3nc2c1OC do in these assays?
C2C12 statin: 92.1*; FN deposition inh: -2.6

How did CCOCCCNC(=O)/C=C1\Sc2ccccc2N(Cc2ccccc2F)C1=O do in these assays?
SIRT5 block: 0.9; E-sel inducer: -0.2; C2C12 statin: 29.0; FGF22 binding: 0.1; FN deposition inh: 7.9; rRNA inh HTS: -17.4*

Results for COC(=O)c1ccc(C)c(NS(=O)(=O)c2ccc3c(c2)OCCO3)c1 ?
C2C12 statin: 91.8*

What do the screens show for `CN(C)c1ccc2c(c1)[C@@H]1C[C@@H](CC(=O)NCc3ccncc3)O[C@H](CO)[C@@H]1O2`?
SIRT5 block: -3.2; E-sel inducer: 0.0; C2C12 statin: -1.3; FGF22 binding: 0.3; FN deposition inh: -7.5; rRNA inh HTS: 7.2

Results for O=C(NC(=S)Nc1ccc(S(=O)(=O)Nc2nccs2)cc1)c1ccccc1F ?
SIRT5 block: -3.6; E-sel inducer: -0.1; C2C12 statin: 11.6; FGF22 binding: 0.0; FN deposition inh: -2.8; rRNA inh HTS: -21.6*

Results for CCn1c(SC)nnc1-c1nn(-c2ccccc2)ccc1=O ?
SIRT5 block: -1.5; FGF22 binding: 43.1*; FN deposition inh: -0.8; rRNA inh HTS: 14.2

What do the screens show for `Cn1c(CNC(=O)c2ccco2)nnc1SCC(=O)Nc1cccc(F)c1`?
SIRT5 block: -3.8; E-sel inducer: -0.2; FGF22 binding: 0.1; FN deposition inh: 6.9; rRNA inh HTS: 4.0

Results for C[C@@H]1CN([C@H](C)CO)C(=O)c2cc(NC(=O)Nc3ccc4c(c3)OCO4)ccc2O[C@H]1CN(C)S(=O)(=O)c1ccc(F)cc1 ?
SIRT5 block: 0.9; E-sel inducer: 51.2*; C2C12 statin: -11.2; FGF22 binding: -0.6; rRNA inh HTS: -0.2

What do the screens show for `O=S(=O)(c1ccc(N2CCN(S(=O)(=O)c3ccccc3)CC2)nc1)N1CCCC1`?
SIRT5 block: -6.3; E-sel inducer: -0.3; C2C12 statin: 7.5; FGF22 binding: 43.1*; FN deposition inh: 4.9; rRNA inh HTS: 4.9

Results for CC(C)N(CCO)C(=O)CCc1nnc(CCCc2ccccc2)o1 ?
SIRT5 block: -1.4; E-sel inducer: 0.0; FGF22 binding: 0.1; FN deposition inh: -5.0; rRNA inh HTS: 5.0

Results for CC(=O)N1CCN(S(=O)(=O)c2cccc(C(=O)NCc3ccc(F)cc3)c2)CC1 ?
SIRT5 block: 3.0; E-sel inducer: -0.1; C2C12 statin: 77.4*; FGF22 binding: 0.1; FN deposition inh: -5.0; rRNA inh HTS: 5.5

What do the screens show for `Cc1cc(C)n(-c2cccc(Cl)c2)c(=O)c1C#N`?
C2C12 statin: 117.8*; FN deposition inh: 6.5

What do the screens show for `CCC(=O)N1CC2(C1)[C@@H](c1ccccc1)[C@@H](CO)N2Cc1ccccc1OC`?
SIRT5 block: -4.4; E-sel inducer: -0.2; FGF22 binding: 0.0; rRNA inh HTS: -0.8

How did O=C(c1ccc(F)cc1)N1CC(=O)N2[C@H](C1)[C@@H](c1ccc(C3=CCCC3)cc1)[C@@H]2CO do in these assays?
SIRT5 block: -1.6; E-sel inducer: 0.3; rRNA inh HTS: 2.6

How did C[C@@H]1CN([C@H](C)CO)C(=O)Cc2cc(NS(=O)(=O)c3ccccc3)ccc2O[C@@H]1CN(C)CC1CC1 do in these assays?
SIRT5 block: -0.6; C2C12 statin: -5.7; FGF22 binding: -0.3; rRNA inh HTS: 0.2

How did O=c1oc(CCO)cc2ccc(C#Cc3ccsc3)cc12 do in these assays?
SIRT5 block: 16.9*; E-sel inducer: 0.2; C2C12 statin: -12.0; FGF22 binding: -0.2; FN deposition inh: -4.0; rRNA inh HTS: -29.1

What do the screens show for `COc1ccc(C(=O)C[n+]2cc(-c3ccc(OC)cc3)n3c2CCCC3)cc1`?
SIRT5 block: -1.8; C2C12 statin: -96.3; FGF22 binding: 43.2*!; FN deposition inh: 10.3; rRNA inh HTS: -17.6

Results for C[C@@H]1CN([C@H](C)CO)C(=O)c2ccccc2-c2ccccc2CO[C@@H]1CN(C)S(=O)(=O)c1ccc(F)cc1 ?
SIRT5 block: -6.5; E-sel inducer: -0.2; C2C12 statin: -1.8; FGF22 binding: 0.1; FN deposition inh: 9.9; rRNA inh HTS: 3.0

What do the screens show for `COc1ccc2c3c([nH]c2c1)[C@@H](CO)N(C(=O)Nc1ccc(F)cc1)CC31CN(S(=O)(=O)c2cn(C)cn2)C1`?
SIRT5 block: 2.1; E-sel inducer: 0.2; FGF22 binding: -0.2; rRNA inh HTS: -2.9

How did COc1cccc(S(=O)(=O)N(C)C[C@@H]2Oc3ncc(C#CC(C)C)cc3C(=O)N([C@H](C)CO)C[C@@H]2C)c1 do in these assays?
SIRT5 block: -3.8; E-sel inducer: -0.1; C2C12 statin: 3.9; FGF22 binding: 0.0; FN deposition inh: -8.3; rRNA inh HTS: -1.8

How did O=C(Cn1c(C(F)(F)F)nc2ccccc21)N=Nc1c(O)[nH]c2ccc(Br)cc12 do in these assays?
SIRT5 block: 1.1; E-sel inducer: 0.2; C2C12 statin: -9.4; FGF22 binding: 43.1*; FN deposition inh: 2.0; rRNA inh HTS: 11.2

How did Cc1ccc(S(=O)(=O)Nc2ccc3c(c2)C(=O)N([C@H](C)CO)C[C@@H](C)[C@H](CN(C)S(=O)(=O)c2ccc(Cl)cc2)O3)cc1 do in these assays?
SIRT5 block: 16.0*; E-sel inducer: -0.5; rRNA inh HTS: -2.3

Source: PubChem (Broad Institute)
